# Where “and” joins values, the source holds several entries; their conditions need not be identical. Identical values can stand only once.
# Test system: HEK-293T
# Assay: Multiplex assay against HEK293T
# Assay type: toxicity, cell-based
# Conditions: human
# Summary of the method: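 Live cells were stained at seeding with Hoechst33342, BioTracker Green Microtubule Cytoskeleton Dye, MitoTracker Red and Annexin V Alexa Fluor 680, then imaged on a CQ1 microscope at 37°C and 5% CO2 after compound addition. CellPathfinder machine-learning gating split cells into Hoechst high-intensity objects or normal cells. Normal cells were split into healthy, pyknosed or fragmented nuclei, and pyknosed cells into mitotic or apoptotic. Tubulin, mitochondrial-mass and membrane-permeability phenotypes are per cents of healthy-nucleus cells.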
# [1] = 12 h, 1 µM, compound concentration 1 uM
# [2] = 12 h, 10 µM, compound concentration 10 uM
# [3] = 24 h, 1 µM, compound concentration 1 uM
# [4] = 24 h, 10 µM, compound concentration 10 uM
# [5] = 48 h, 1 µM, compound concentration 1 uM
# [6] = 48 h, 10 µM, compound concentration 10 uM
smiles,measurement,setting,value
COc1c(C)cc(NC(=O)c2nn(Cc3ccc(F)cc3)c3c2CN(C(=O)c2ccc[nH]2)C[C@]3(C)C(N)=O)cc1C,Population Apoptotic (%),[1],42% and 38%
same,Population Fragmented Nuclei (%),[1],6% and 7%
same,Population Healthy Nuclei (%),[1],79% and 75%
same,Population Hoechst High Intensity Objects (%),[1],7% and 5%
same,Population Membrane Permeable-Phenotype (%),[1],0%
same,Population Mitochondria Different-Phenotype (%),[1],51% and 58%
same,Population Mitotic Cells (%),[1],57% and 61%
same,Population Normal (%),[1],92% and 94%
same,Population Pyknosed Nuclei (%),[1],13% and 17%
same,Population Tubulin-Different-Phenotype (%),[1],36% and 29%
same,Total Cell Count,[1],426 and 304
same,Population Apoptotic (%),[2],67% and 59%
same,Population Fragmented Nuclei (%),[2],4% and 6%
same,Population Healthy Nuclei (%),[2],77% and 71%
same,Population Hoechst High Intensity Objects (%),[2],13%
same,Population Membrane Permeable-Phenotype (%),[2],0%
same,Population Mitochondria Different-Phenotype (%),[2],90% and 95%
same,Population Mitotic Cells (%),[2],32% and 40%
same,Population Normal (%),[2],86%
same,Population Pyknosed Nuclei (%),[2],17% and 21%
same,Population Tubulin-Different-Phenotype (%),[2],62% and 63%
same,Total Cell Count,[2],383 and 285
same,Population Apoptotic (%),[3],21% and 51%
same,Population Fragmented Nuclei (%),[3],7% and 5%
same,Population Healthy Nuclei (%),[3],80% and 86%
same,Population Hoechst High Intensity Objects (%),[3],4%
same,Population Membrane Permeable-Phenotype (%),[3],0%
same,Population Mitochondria Different-Phenotype (%),[3],30% and 43%
same,Population Mitotic Cells (%),[3],78% and 48%
same,Population Normal (%),[3],95%
same,Population Pyknosed Nuclei (%),[3],12% and 7%
same,Population Tubulin-Different-Phenotype (%),[3],24% and 16%
same,Total Cell Count,[3],574 and 422
same,Population Apoptotic (%),[4],53% and 67%
same,Population Fragmented Nuclei (%),[4],6% and 5%
same,Population Healthy Nuclei (%),[4],73% and 74%
same,Population Hoechst High Intensity Objects (%),[4],11% and 15%
same,Population Membrane Permeable-Phenotype (%),[4],0%
same,Population Mitochondria Different-Phenotype (%),[4],91% and 92%
same,Population Mitotic Cells (%),[4],46% and 32%
same,Population Normal (%),[4],88% and 84%
same,Population Pyknosed Nuclei (%),[4],19%
same,Population Tubulin-Different-Phenotype (%),[4],61% and 56%
same,Total Cell Count,[4],403 and 313
same,Population Apoptotic (%),[5],21% and 39%
same,Population Fragmented Nuclei (%),[5],11% and 12%
same,Population Healthy Nuclei (%),[5],81%
same,Population Hoechst High Intensity Objects (%),[5],2% and 3%
same,Population Membrane Permeable-Phenotype (%),[5],1%
same,Population Mitochondria Different-Phenotype (%),[5],25% and 28%
same,Population Mitotic Cells (%),[5],78% and 60%
same,Population Normal (%),[5],97% and 96%
same,Population Pyknosed Nuclei (%),[5],6%
same,Population Tubulin-Different-Phenotype (%),[5],18% and 9%
same,Total Cell Count,[5],920 and 652
same,Population Apoptotic (%),[6],60% and 80%
same,Population Fragmented Nuclei (%),[6],8% and 9%
same,Population Healthy Nuclei (%),[6],76% and 81%
same,Population Hoechst High Intensity Objects (%),[6],14% and 10%
same,Population Membrane Permeable-Phenotype (%),[6],0%
same,Population Mitochondria Different-Phenotype (%),[6],93% and 90%
same,Population Mitotic Cells (%),[6],39% and 19%
same,Population Normal (%),[6],85% and 89%
same,Population Pyknosed Nuclei (%),[6],15% and 9%
same,Population Tubulin-Different-Phenotype (%),[6],66% and 59%
same,Total Cell Count,[6],467 and 376
CN(C)CCCc1cc(C(=O)Nc2ccc(-c3ccncc3)cc2)ccc1O.Cl.Cl,Population Apoptotic (%),[1],27% and 37%
same,Population Fragmented Nuclei (%),[1],5%
same,Population Healthy Nuclei (%),[1],79% and 82%
same,Population Hoechst High Intensity Objects (%),[1],9% and 8%
same,Population Membrane Permeable-Phenotype (%),[1],0%
same,Population Mitochondria Different-Phenotype (%),[1],48% and 58%
same,Population Mitotic Cells (%),[1],72% and 62%
same,Population Normal (%),[1],90% and 91%
same,Population Pyknosed Nuclei (%),[1],14% and 11%
same,Population Tubulin-Different-Phenotype (%),[1],37% and 14%
same,Total Cell Count,[1],358 and 367
same,Population Apoptotic (%),[2],31% and 60%
same,Population Fragmented Nuclei (%),[2],10% and 11%
same,Population Healthy Nuclei (%),[2],81% and 77%
same,Population Hoechst High Intensity Objects (%),[2],6% and 9%
same,Population Membrane Permeable-Phenotype (%),[2],0% and 2%
same,Population Mitochondria Different-Phenotype (%),[2],49% and 63%
same,Population Mitotic Cells (%),[2],68% and 39%
same,Population Normal (%),[2],93% and 90%
same,Population Pyknosed Nuclei (%),[2],7% and 11%
same,Population Tubulin-Different-Phenotype (%),[2],33%
same,Total Cell Count,[2],460 and 391
same,Population Apoptotic (%),[3],25%
same,Population Fragmented Nuclei (%),[3],11% and 9%
same,Population Healthy Nuclei (%),[3],78% and 83%
same,Population Hoechst High Intensity Objects (%),[3],5%
same,Population Membrane Permeable-Phenotype (%),[3],1% and 0%
same,Population Mitochondria Different-Phenotype (%),[3],26% and 32%
same,Population Mitotic Cells (%),[3],74% and 75%
same,Population Normal (%),[3],94%
same,Population Pyknosed Nuclei (%),[3],10% and 6%
same,Population Tubulin-Different-Phenotype (%),[3],21% and 9%
same,Total Cell Count,[3],542 and 486
same,Population Apoptotic (%),[4],32% and 47%
same,Population Fragmented Nuclei (%),[4],12% and 15%
same,Population Healthy Nuclei (%),[4],77% and 74%
same,Population Hoechst High Intensity Objects (%),[4],5% and 15%
same,Population Membrane Permeable-Phenotype (%),[4],0%
same,Population Mitochondria Different-Phenotype (%),[4],38% and 48%
same,Population Mitotic Cells (%),[4],67% and 52%
same,Population Normal (%),[4],94% and 84%
same,Population Pyknosed Nuclei (%),[4],9%
same,Population Tubulin-Different-Phenotype (%),[4],23% and 19%
same,Total Cell Count,[4],588 and 505
same,Population Apoptotic (%),[5],23% and 21%
same,Population Fragmented Nuclei (%),[5],11% and 16%
same,Population Healthy Nuclei (%),[5],81% and 75%
same,Population Hoechst High Intensity Objects (%),[5],2% and 5%
same,Population Membrane Permeable-Phenotype (%),[5],2% and 1%
same,Population Mitochondria Different-Phenotype (%),[5],19% and 24%
same,Population Mitotic Cells (%),[5],76% and 78%
same,Population Normal (%),[5],97% and 94%
same,Population Pyknosed Nuclei (%),[5],6% and 8%
same,Population Tubulin-Different-Phenotype (%),[5],14% and 13%
same,Total Cell Count,[5],814 and 596
same,Population Apoptotic (%),[6],29% and 58%
same,Population Fragmented Nuclei (%),[6],17% and 15%
same,Population Healthy Nuclei (%),[6],75% and 76%
same,Population Hoechst High Intensity Objects (%),[6],5% and 11%
same,Population Membrane Permeable-Phenotype (%),[6],1% and 0%
same,Population Mitochondria Different-Phenotype (%),[6],21% and 35%
same,Population Mitotic Cells (%),[6],70% and 41%
same,Population Normal (%),[6],94% and 88%
same,Population Pyknosed Nuclei (%),[6],6% and 7%
same,Population Tubulin-Different-Phenotype (%),[6],13% and 20%
same,Total Cell Count,[6],883 and 641

# Reference: ChEMBL document CHEMBL5724801, “EUbOPEN Chemogenomics Library - Multiplex” (2024)
